Screening data: PubChem, The Scripps Research Institute Molecular Screening Center
sPLA2-III inh: human group III sPLA2 inhibitors, primary screen, biochemical, QFRET, BODIPY PC-A2 liposome substrate. 370,000 tested, 0.56% active. inhibition, % at 12.2 µM. QFRET BODIPY PC-A2 liposome hydrolysis, fluorescence. Group 3 secretory phospholipase A2 (Homo sapiens), Q9NZ20. AID 743126, 2013;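 active means inhibition above mean plus 3 SD of compounds lying within the high and low control bounds, cut at about 19% in these data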;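 further: 0% = median of test compound wells and 100% = no enzyme DMSO wells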
PLCg1 inh: PLC-gamma1 enzyme inhibitors, primary screen, biochemical, fluorescence, purified enzyme. inhibition, % at 12.2 µM. fluorogenic substrate. 1-phosphatidylinositol 4,5-bisphosphate phosphodiesterase gamma-1 (Homo sapiens), P19174. 370,000 tested, 0.84% active; in the data active means inhibition above about 9.5%
ARFGAP1 inhibitor: inhibitors of rat ARFGAP1 GAP activity, primary screen, biochemical, fluorescence polarization, GDP tracer. ADP-ribosylation factor GTPase-activating protein 1 (Rattus norvegicus), Q62848. Arfgap1-stimulated ARF1 GTP hydrolysis, GDP FP detection. inhibition, % at 16.5 µM. 360,000 tested, 0.26% active. AID 651572, 2012;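 active means inhibition above a per-plate limit, mean inhibition of low control wells plus 3 SD, cut at about 25% in these data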;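 further: 0% = DMSO wells with enzyme and 100% = wells lacking Arfgap1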
Target sequence (Q62848 1-136 limits assumed): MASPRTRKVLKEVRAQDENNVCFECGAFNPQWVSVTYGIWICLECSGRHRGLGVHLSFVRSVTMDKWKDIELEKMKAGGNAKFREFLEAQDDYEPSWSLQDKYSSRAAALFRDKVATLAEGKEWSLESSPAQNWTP
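Assay system: purified rat His6-Arfgap1 residues 1-136 (GAP domain); Reagent: human Δ17 ARF1 bound to GTP; Dosing: 16.5 µM single point, 1.26% DMSO; Times: GTP hydrolysis reaction 2 h at 25 °C; Signal: FP, GDP Alexa 633 tracer displaced from anti-GDP antibody, 620/688 nm; Measure: % inhibition from polarization.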
PLCb3 inh: human PLC-beta3 inhibitors, primary screen, biochemical, fluorescence. 370,000 tested, 0.18% active. Purified PLC-beta3, fluorogenic substrate. inhibition, % at 12.2 µM. 1-phosphatidylinositol 4,5-bisphosphate phosphodiesterase beta-3 (Homo sapiens), Q01970; in the data active means inhibition above about 11%;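 further: 0% = median of compound wells on plate and 100% = full blocker control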
ASAP1 GAP inh: inhibitors of human ASAP1 ArfGAP activity, primary screen, biochemical, fluorescence polarization; Arf-GAP with SH3 domain, ANK repeat and PH domain-containing protein 1 (Homo sapiens), …; ASAP1-stimulated ARF1 GTP hydrolysis, GDP FP detection; inhibition, % at 16.5 µM; 360,000 tested, 0.19% active; AID 624377, 2012; in the data active means inhibition above about 25%;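 further: 0% = vehicle with enzyme and substrate and 100% = no enzyme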
Target sequence (Q9ULH1 325-724 limits assumed): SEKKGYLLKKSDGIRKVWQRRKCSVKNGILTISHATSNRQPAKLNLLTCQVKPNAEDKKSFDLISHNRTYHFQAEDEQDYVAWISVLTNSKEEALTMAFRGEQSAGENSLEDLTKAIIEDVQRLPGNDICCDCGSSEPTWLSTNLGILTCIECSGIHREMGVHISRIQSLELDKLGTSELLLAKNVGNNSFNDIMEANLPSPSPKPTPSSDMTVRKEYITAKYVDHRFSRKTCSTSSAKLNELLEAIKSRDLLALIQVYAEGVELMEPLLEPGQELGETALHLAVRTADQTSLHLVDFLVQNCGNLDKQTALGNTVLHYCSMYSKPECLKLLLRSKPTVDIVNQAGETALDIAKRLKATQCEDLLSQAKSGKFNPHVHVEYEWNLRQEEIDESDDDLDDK
sPLA2 confirm: human group III sPLA2 inhibitors, confirmation, biochemical, QFRET, triplicate; shares compounds with sPLA2-III inh; 2,000 tested, 34% active; inhibition, % at 12.2 µM; recombinant hGIII-sPLA2, BODIPY PC-A2 QFRET fluorescence;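 active means mean inhibition across triplicates above the hit cutoff set in the earlier primary screen, cut at about 19% in these data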;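 further: 0% = enzyme with DMSO and 100% = DMSO wells lacking enzyme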
BODIPY interf: 535nm fluorescence optical interference, confirmation, artefact control for HGIII-sPLA2 inhibitor project, biochemical, QFRET; AID 743282, 2014; 2,000 tested, 8.5% active; inhibition, % at 12.2 µM; BODIPY FL product fluorescence interference; shares compounds with sPLA2-III inh;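 active means average inhibition above the solvent-only control mean plus 3 SD, cut at about 6% in these data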;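 further: 0% = DMSO with substrate plus product and 100% = DMSO with substrate alone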
535nm interf DR: 535nm fluorescence optical interference, dose response, artefact control for HGIII-sPLA2 inhibitor project, biochemical, QFRET; BODIPY FL product fluorescence interference, cell-free; IC50, µM; shares compounds with sPLA2-III inh; AID 743455, 2014; 240 tested, under 10 active;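 active means IC50 at or below 10 µM; inactive means IC50 above 10 µM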
Starred values were filed as active, the others as inactive; nt = no result given. Sampled rows, rich in hits. Any-hit rate of the full collection: about 1.9%.

SMILES | sPLA2-III inh | PLCg1 inh | ARFGAP1 inhibitor | PLCb3 inh | ASAP1 GAP inh | sPLA2 confirm | BODIPY interf | others
Cc1ccccc1-n1nc(C(=O)c2cccs2)cc(-c2nc3ccccc3[nH]2)c1=N | 23.2* | -91.8 | -6.7 | -98.3 | -7.4 | 18.6 | 7.4*
CC(C)N1Cc2nnn(Cc3ccccc3)c2-c2ccccc2S1(=O)=O | 4.5 | 2.5 | nt | 6.4 | nt | nt | nt
CCC1(c2ccccc2)NC(=S)N(c2cccc(C)c2C)N1 (stereo not given) | 19.8* | -0.9 | 14.0 | 1.1 | -11.3 | 22.2* | 1.2
CCOC(=O)c1c(C)[nH]c(C(=O)N/N=C/c2cc([N+](=O)[O-])ccc2O)c1C | 23.8* | -0.5 | 6.4 | -11.6 | 1.9 | 4.8 | 6.1*
Cc1[nH]c2ccccc2c1CCN(Cc1cccs1)C(=O)Nc1cccc2c1OCO2 | -20.1 | 1.7 | nt | 0.3 | nt | nt | nt
Cc1occc1-c1nnc(SCC(=O)Nc2ccccn2)n1-c1ccccc1 | -6.3 | 2.6 | nt | 0.8 | nt | nt | nt
N#Cc1ccc(S(=O)(=O)N2CCCc3nc(-c4ccccc4)ccc32)cc1 | -4.7 | -10.3 | -1.5 | -11.0 | 0.1 | nt | nt
CC(C)NC(=O)c1ccccc1NC(=O)/C=C/c1cccc([N+](=O)[O-])c1 | 23.1* | 0.3 | 7.0 | -1.9 | 10.1 | -3.4 | 4.4
CS(=O)(=O)/C(C#N)=C/c1cccn1S(=O)(=O)c1ccccc1 | 6.5 | -3.4 | 3.9 | -7.8 | -5.8 | nt | nt
S=c1[nH]c(-c2ccccc2)cn1/N=C/c1cccs1 | 24.3* | -54.0 | 11.6 | -73.8 | -1.7 | 37.5* | 11.6*
N=C(N)SCc1ccccc1Cl | 33.9* | 1.8 | 6.4 | 2.1 | -12.2 | 10.9 | -6.1
CCCc1nnc2n1N=C(c1ccc(OC)c(OC)c1)CS2 | 20.4* | 5.1 | -1.2 | -1.2 | -1.4 | -0.1 | -10.9
COc1ccc(/C(C)=N/NC(=S)NCCc2ccccc2)c(O)c1 | 44.2* | -38.5 | 8.8 | -71.2 | 6.5 | 7.3 | 8.2*
CCCS(=O)(=O)c1c(S(=O)(=O)CCC)c2cnccn2c1C(=O)c1ccc(CC)cc1 | 0.0 | -1.1 | 7.2 | -2.0 | 12.8 | nt | nt
CCN(CC)C(=O)C1=C(C)N(CCCN2CCCC2=O)C(=O)C(CC(=O)NCc2ccco2)C1 (stereo not given) | 6.8 | 4.4 | -4.8 | -0.1 | 3.6 | nt | nt
COC(=O)C[C@H]1CC[C@@H]2[C@H](COc3ccc(NC(=O)C(C)C)cc3C(=O)N2C)O1 | 19.2* | 7.8 | nt | 3.9 | nt | -0.5 | -5.9
NC(=O)CSc1nnc(-c2ccccn2)n1Cc1ccco1 | 5.9 | 0.1 | 2.6 | 0.5 | -5.0 | nt | nt
COc1cc(OC)cc(-c2nn[nH]n2)c1 | 20.1* | 4.2 | -7.5 | -1.5 | 1.0 | -2.3 | -0.4
CCC(=O)Nc1cccc(NC(=S)NC(=O)c2ccc(Cl)cc2Cl)c1 | 21.0* | 0.3 | -2.4 | -1.9 | 1.6 | 5.5 | -6.7
Cc1ccc(-c2csc(NC(=S)NC(=O)c3ccco3)n2)cc1 | 16.4 | 0.9 | -6.7 | -3.9 | 14.0 | nt | nt
COC(=O)[C@]12C[C@H](CC(=O)NCCc3ccccc3OC)C(=O)N(Cc3ccc(Cl)cc3Cl)C1=C[C@H](COCc1ccccc1)O[C@@H]2C | -9.2 | 1.1 | nt | -5.1 | nt | nt | nt
COC(=O)[C@]12C[C@H](CC(=O)NCCCCc3ccccc3)C(=O)N(Cc3ccc(Cl)cc3Cl)C1=C[C@H](C(C)(C)C)O[C@@H]2C | -0.1 | -3.0 | nt | -1.3 | nt | nt | nt
CCN(CC)C(=O)C12C(=O)Oc3ccccc3C1C2(C)C(=O)c1ccc(F)cc1 (stereo not given) | 20.1* | 4.4 | 1.5 | 10.2 | -4.9 | -1.6 | -7.6
CCOC(=O)Cn1cc(CN2C(C(=O)OC)CN(Cc3ccccc3)CCS2(=O)=O)nn1 (stereo not given) | 1.9 | -0.2 | nt | 1.4 | nt | nt | nt
COc1ccc(/C=C/C(=O)NC(=S)NNC(=O)c2ccco2)cc1OC | 20.1* | -17.2 | -6.4 | -35.9 | 5.9 | 25.3* | -22.9
SMILES | sPLA2-III inh | PLCg1 inh | ARFGAP1 inhibitor | PLCb3 inh | ASAP1 GAP inh | sPLA2 confirm | BODIPY interf | others
O=C(CNC(=S)N(Cc1ccccc1)Cc1cccnc1)NC1CCCC1 | 22.8* | 1.5 | 6.3 | 5.5 | 1.1 | 3.9 | -15.9
S=C1SC2(CCCCCC2)NC2=C1CCCCC2 | 19.4* | 3.2 | 2.9 | 0.0 | 8.1 | 24.9* | 3.1
Cc1ccc(S(=O)(=O)NNC(=O)c2sc(=S)n(C)c2C)cc1 | 22.8* | 7.7 | 8.6 | -0.1 | 6.8 | 5.5 | -1.8
Nc1[nH]ncc1-c1ccc(F)cc1 | 1.9 | 1.6 | 6.1 | 0.8 | -1.7 | nt | nt
Nc1ccc2c3c(ccc([N+](=O)[O-])c13)CC2 | 23.0* | 2.8 | 0.6 | 2.4 | -8.1 | 33.9* | 6.6*
Cc1cc(C(=O)COC(=O)c2ccc(Br)o2)c(C)n1C | 4.0 | 1.0 | 2.5 | -4.8 | 7.4 | nt | nt
COc1cc(/C=N\NC(=O)c2ccc(Cl)cc2)ccc1Oc1ccc([N+](=O)[O-])cn1 | -5.4 | 4.7 | -1.6 | -0.4 | 3.7 | nt | nt
CC(=O)CC[C@H]1CC[C@]2(CCCN(S(=O)(=O)C3CCCCC3)C2)O1 | 5.5 | -2.5 | nt | -1.6 | nt | nt | nt
C/C(=N/NC(=O)c1ccc2c(c1)OCCO2)c1ccc([N+](=O)[O-])cc1 | 23.4* | 6.0 | -10.3 | 3.4 | 1.1 | -3.1 | -8.4
Cc1cc(S(=O)(=O)N(Cc2ccccc2Cl)c2ccc3c(c2)CCC3)ccc1-n1cnnn1 | 19.7* | 3.2 | 4.7 | -0.3 | -7.7 | -13.3 | -18.6
CCCCCCn1cc(CN2CC=CS2(=O)=O)nn1 | 9.4 | 0.3 | nt | 1.4 | nt | nt | nt
O=C(O)Cc1ccc(N=Nc2c(O)c(C(=O)O)cc3ccccc23)cc1 | 0.5 | -9.5 | -4.5 | -18.6 | -7.1 | nt | nt
CCn1c(SCC(=O)Nc2ccccc2-c2ccccc2)nnc1-c1ccc(Cl)cc1 | -8.5 | 0.7 | nt | -2.1 | nt | nt | nt
CC1CCN(CC(=O)Nc2cc(C(F)(F)F)ccc2Cl)CC1 | 21.5* | -2.1 | 6.6 | -0.1 | 7.0 | 6.5 | -8.3
CCOC(=S)SCC(=O)Nc1nccs1 | 2.5 | 1.4 | 3.3 | -9.0 | 6.3 | nt | nt
CCN(Cc1cn(Cc2ccc(C)cc2)nn1)S(=O)(=O)c1ccccc1Br | -4.3 | 0.0 | nt | 3.8 | nt | nt | nt
